Laboratory results from ChEMBL document CHEMBL1125204, “Synthesis and biological activity of sinefungin analogues” (J Med Chem, 1991).

Legend:
Leishmania donovani [1] = assay: Cell growth of Leishmania donovani promastigotes measured at 0h of 0.26 uM sinefungin treatment before compound (130 uM) addition.; assay type: functional
Procedure, shortened: (§1)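 L. donovani LRC L-52 promastigotes, 0.5×10^6 in 500 μL, grown at 26 °C in 45% DMEM/45% RPMI 1640 (25 mM HEPES pH 7.4) with 10% heat-inactivated FCS. Compounds in water added with 0.26 μM sinefungin. Duplicate wells beside untreated cultures; hemacytometer counts; growth inhibition expressed as % of untreated.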

Leishmania donovani [2] = assay: Thymidine uptake and incorporation in Leishmania donovani promastigotes measured in the TCA soluble material at a concentration 130 uM in the presence of sinefungin (0.026 uM).; assay type: functional
Procedure, shortened: (§2)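 Promastigotes at 5×10^8 cells/mL in DMEM/RPMI/FCS medium at 26 °C, equilibrated 3–4 h, then exposed 4 h to compound alone or with 0.026 μM sinefungin. Labelled 1 h with 2.5 μCi/mL [methyl-3H]thymidine and washed in cold PBS. Uptake taken from cold TCA-soluble fraction, incorporation from TCA-insoluble fraction. Protein measured by Lowry method.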

Leishmania donovani [3] = assay: Cell growth of Leishmania donovani promastigotes measured at 24 hr of 0.26 uM sinefungin treatment before compound (130 uM) addition.; assay type: functional; procedure, shortened: as §1
Leishmania donovani [4] = assay: Thymidine uptake and incorporation in Leishmania donovani promastigotes measured in the TCA insoluble material at a concentration 130 uM in the presence of sinefungin (0.026 uM).; assay type: functional; procedure, shortened: as §2
[5] = It is the ratio of Ki value to that of Km.; assay type: ADME
Procedure, shortened: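 Ki/Km ratio for protein-carboxyl methyltransferase in cell-free promastigote extracts, α-globulin as substrate. Ki and Km read from Lineweaver–Burk plots.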

Leishmania donovani [6] = assay: Cell growth of Leishmania donovani promastigotes measured at 48 hr of 0.26 uM sinefungin treatment before compound (130 uM) addition.; assay type: functional; procedure, shortened: as §1
Leishmania donovani [7] = assay: (§3) Apparent kinetic activity measured for protein carboxyl methyltransferase in Leishmania donovani promastigotes; assay type: organism-based
Procedure, shortened: (§4)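 Cell-free extracts of L. donovani promastigotes (strain LRC L-52) assayed for S-adenosylmethionine:protein-carboxyl methyltransferase activity, with α-globulin as the methyl-accepting substrate. Kinetic constants came from Lineweaver–Burk plots and were expressed as a Ki/Km ratio. Protein was measured by the Bradford dye-binding method against a bovine serum albumin standard.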

Leishmania donovani [8] = assay: Thymidine uptake and incorporation in Leishmania donovani promastigotes measured in the TCA insoluble material.; assay type: functional; procedure, shortened: as §2
Leishmania donovani [9] = assay: Cell growth of Leishmania donovani promastigotes measured at 0h of 0.26 uM sinefungin treatment before compound addition.; assay type: functional; procedure, shortened: as §1
Leishmania donovani [10] = assay: Thymidine uptake and incorporation in Leishmania donovani promastigotes measured in the TCA soluble material.; assay type: functional; procedure, shortened: as §2
Leishmania donovani [11] = assay: Thymidine uptake and incorporation in Leishmania donovani promastigotes measured in the TCA insoluble material in the presence of sinefungin (0.026 uM).; assay type: functional; procedure, shortened: as §2
Leishmania donovani [12] = assay: Thymidine uptake and incorporation in Leishmania donovani promastigotes measured in the TCA soluble material in the presence of sinefungin (0.026 uM).; assay type: functional; procedure, shortened: as §2
Leishmania donovani [13] = assay: Cell growth of Leishmania donovani promastigotes measured at 0h of 0.26 uM sinefungin treatment before compound (156 uM) addition.; assay type: functional; procedure, shortened: as §1
Leishmania donovani [14] = assay: Cell growth of Leishmania donovani promastigotes measured at 48 hr of 0.26 uM sinefungin treatment before compound (156 uM) addition.; assay type: functional; procedure, shortened: as §1
Leishmania donovani [15] = assay: Cell growth of Leishmania donovani promastigotes measured at 24 hr of 0.26 uM sinefungin treatment before compound (156 uM) addition.; assay type: functional; procedure, shortened: as §1
Leishmania donovani [16] = assay: Thymidine uptake and incorporation in Leishmania donovani promastigotes measured in the TCA insoluble material at a concentration 1.25 uM.; assay type: functional; procedure, shortened: as §2
Leishmania donovani [17] = assay: Thymidine uptake and incorporation in Leishmania donovani promastigotes measured in the TCA insoluble material at a concentration 1.25 uM in the presence of sinefungin (0.026 uM).; assay type: functional; procedure, shortened: as §2
Leishmania donovani [18] = assay: Thymidine uptake and incorporation in Leishmania donovani promastigotes measured in the TCA soluble material at a concentration 1.25 uM.; assay type: functional; procedure, shortened: as §2
Leishmania donovani [19] = assay: Thymidine uptake and incorporation in Leishmania donovani promastigotes measured in the TCA soluble material at a concentration 1.25 uM in the presence of sinefungin (0.026 uM).; assay type: functional; procedure, shortened: as §2
Leishmania donovani [20] = assay: Thymidine uptake and incorporation in Leishmania donovani promastigotes measured in the TCA soluble material at a concentration 2.1 uM.; assay type: functional; procedure, shortened: as §2
Leishmania donovani [21] = assay: Thymidine uptake and incorporation in Leishmania donovani promastigotes measured in the TCA insoluble material at a concentration 2.1 uM in the presence of sinefungin (0.026 uM).; assay type: functional; procedure, shortened: as §2
Leishmania donovani [22] = assay: Thymidine uptake and incorporation in Leishmania donovani promastigotes measured in the TCA soluble material at a concentration 2.1 uM in the presence of sinefungin (0.026 uM).; assay type: functional; procedure, shortened: as §2
Leishmania donovani [23] = assay: Thymidine uptake and incorporation in Leishmania donovani promastigotes measured in the TCA insoluble material at a concentration 2.1 uM.; assay type: functional; procedure, shortened: as §2
Leishmania donovani [24] = assay: as §3; assay type: ADME, organism-based; conditions: in vitro; procedure, shortened: as §4
Leishmania donovani [25] = assay: Thymidine uptake and incorporation in Leishmania donovani promastigotes measured in the TCA soluble material at a concentration 23.3 uM in the presence of sinefungin (0.026 uM).; assay type: functional; procedure, shortened: as §2
Leishmania donovani [26] = assay: Cell growth of Leishmania donovani promastigotes measured at 0h of 0.26 uM sinefungin treatment before compound (260 uM) addition.; assay type: functional; procedure, shortened: as §1
Leishmania donovani [27] = assay: Cell growth of Leishmania donovani promastigotes measured at 48 hr of 0.26 uM sinefungin treatment before compound (260 uM) addition.; assay type: functional; procedure, shortened: as §1
Leishmania donovani [28] = assay: Thymidine uptake and incorporation in Leishmania donovani promastigotes measured in the TCA insoluble material at a concentration 11.6 uM.; assay type: functional; procedure, shortened: as §2
Leishmania donovani [29] = assay: Thymidine uptake and incorporation in Leishmania donovani promastigotes measured in the TCA insoluble material at a concentration 23.3 uM in the presence of sinefungin (0.026 uM).; assay type: functional; procedure, shortened: as §2
Leishmania donovani [30] = assay: Cell growth of Leishmania donovani promastigotes measured at 16h of 0.26 uM sinefungin treatment before compound (260 uM) addition.; assay type: functional; procedure, shortened: as §1
Leishmania donovani [31] = assay: Thymidine uptake and incorporation in Leishmania donovani promastigotes measured in the TCA soluble material at a concentration 11.6 uM.; assay type: functional; procedure, shortened: as §2
Leishmania donovani [32] = assay: Cell growth of Leishmania donovani promastigotes measured at 24 hr of 0.26 uM sinefungin treatment before compound (260 uM) addition.; assay type: functional; procedure, shortened: as §1
Leishmania donovani [33] = assay: Thymidine uptake and incorporation in Leishmania donovani promastigotes measured in the TCA soluble material at a concentration 23.3 uM.; assay type: functional; procedure, shortened: as §2
Leishmania donovani [34] = assay: Thymidine uptake and incorporation in Leishmania donovani promastigotes measured in the TCA insoluble material at a concentration 23.3 uM.; assay type: functional; procedure, shortened: as §2
Leishmania donovani [35] = assay: Thymidine uptake and incorporation in Leishmania donovani promastigotes measured in the TCA insoluble material at a concentration 11.6 uM in the presence of sinefungin (0.026 uM).; assay type: functional; procedure, shortened: as §2
Leishmania donovani [36] = assay: Cell growth of Leishmania donovani promastigotes measured at 24 hr of 0.26 uM sinefungin treatment before compound (148 uM) addition.; assay type: functional; procedure, shortened: as §1
Leishmania donovani [37] = assay: Cell growth of Leishmania donovani promastigotes measured at 0h of 0.26 uM sinefungin treatment before compound (148 uM) addition.; assay type: functional; procedure, shortened: as §1

Compound: C=CCCCC(N)C[C@H]1OC(n2cnc3c(N)ncnc32)[C@H](O)[C@@H]1O (stereo partly specified)
- Cell growth (Leishmania donovani [1]): 97%
- Thymidine uptake (Leishmania donovani [2]): 1703083 c.p.m. (mg of protein)-1
- Cell growth (Leishmania donovani [3]): 65%
- Thymidine uptake (Leishmania donovani [4]): 2880449 c.p.m. (mg of protein)-1
- Ratio [5]: 15.9
- Cell growth (Leishmania donovani [6]): 41%
- Ki (Leishmania donovani [7]): 877 µM

Compound: Nc1ncnc2c1ncn2C1O[C@H](C[C@@H](N)CC[C@@H](N)C(=O)O)[C@@H](O)[C@H]1O (stereo partly specified)
- Thymidine uptake (Leishmania donovani [8]): 956745 c.p.m. (mg of protein)-1
- Cell growth (Leishmania donovani [9]): 15%
- Thymidine uptake (Leishmania donovani [10]): 1741329 c.p.m. (mg of protein)-1
- Thymidine uptake (Leishmania donovani [11]): 2197110 c.p.m. (mg of protein)-1
- Thymidine uptake (Leishmania donovani [12]): 1583862 c.p.m. (mg of protein)-1

Compound: Nc1ncnc2c1ncn2[C@@H]1O[C@H](CC2CCNC2)[C@@H](O)[C@H]1O (stereo in doubt; 6a)
- Cell growth (Leishmania donovani [13]): 83%
- Cell growth (Leishmania donovani [14]): 37%
- Ratio [5]: 2.1
- Ki (Leishmania donovani [7]): 103 µM
- Cell growth (Leishmania donovani [15]): 74%

Compound: Nc1ncnc2c1ncn2[C@@H]1O[C@H](CC(N)CCCC(=O)O)[C@@H](O)[C@H]1O (stereo in doubt; 3a)
- Thymidine uptake (Leishmania donovani [16]): 1772064 c.p.m. (mg of protein)-1
- Thymidine uptake (Leishmania donovani [17]): 1459000 c.p.m. (mg of protein)-1
- Thymidine uptake (Leishmania donovani [18]): 1499100 c.p.m. (mg of protein)-1
- Ratio [5]: 3
- Thymidine uptake (Leishmania donovani [19]): 1556483 c.p.m. (mg of protein)-1
- Ki (Leishmania donovani [7]): 165 µM

Compound: Nc1ncnc2c1ncn2[C@@H]1O[C@H](CC(N)CCCC(=O)O)[C@@H](O)[C@H]1O (stereo in doubt; 3b)
- Thymidine uptake (Leishmania donovani [20]): 1161185 c.p.m. (mg of protein)-1
- Thymidine uptake (Leishmania donovani [21]): 1861835 c.p.m. (mg of protein)-1
- Ratio [5]: 6.9
- Thymidine uptake (Leishmania donovani [22]): 1973260 c.p.m. (mg of protein)-1
- Thymidine uptake (Leishmania donovani [23]): 3284127 c.p.m. (mg of protein)-1
- Ki (Leishmania donovani [7]): 380 µM

Compound: C[S+](CC[C@H](N)C(=O)[O-])C[C@H]1O[C@@H](n2cnc3c(N)ncnc32)[C@H](O)[C@@H]1O (stereo partly specified) [ADEMETIONINE]
- Km (Leishmania donovani [24]): 55 µM

Compound: Nc1ncnc2c1ncn2[C@@H]1O[C@H](CC2CCNC2)[C@@H](O)[C@H]1O (stereo in doubt; 6b)
- Ratio [5]: 2.9
- Ki (Leishmania donovani [7]): 140 µM

Compound: Nc1ncnc2c1ncn2[C@@H]1O[C@H](CC(N)CCCC(O)CO)[C@@H](O)[C@H]1O (stereo partly specified)
- Thymidine uptake (Leishmania donovani [25]): 1230950 c.p.m. (mg of protein)-1
- Cell growth (Leishmania donovani [26]): 100%
- Cell growth (Leishmania donovani [27]): 41%
- Thymidine uptake (Leishmania donovani [28]): 3148603 c.p.m. (mg of protein)-1
- Thymidine uptake (Leishmania donovani [29]): 3097327 c.p.m. (mg of protein)-1
- Cell growth (Leishmania donovani [30]): 92%
- Thymidine uptake (Leishmania donovani [31]): 823954 c.p.m. (mg of protein)-1
- Cell growth (Leishmania donovani [32]): 59%
- Ratio [5]: 8.3
- Thymidine uptake (Leishmania donovani [33]): 1020493 c.p.m. (mg of protein)-1
- Thymidine uptake (Leishmania donovani [34]): 4079585 c.p.m. (mg of protein)-1
- Thymidine uptake (Leishmania donovani [35]): 3391425 c.p.m. (mg of protein)-1
- Ki (Leishmania donovani [7]): 446 µM

Compound: NCCC(CN)C[C@H]1OC(n2cnc3c(N)ncnc32)[C@H](O)[C@@H]1O (stereo partly specified)
- Cell growth (Leishmania donovani [36]): 80%
- Cell growth (Leishmania donovani [37]): 93%
- Ratio [5]: 23.3
- Ki (Leishmania donovani [7]): 1120 µM

Compound: Nc1ncnc2c1ncn2[C@@H]1O[C@H](CSCC[C@H](N)C(=O)O)[C@@H](O)[C@H]1O [S-ADENOSYLHOMOCYSTEINE]
- Ratio [5]: 0.13
- Ki (Leishmania donovani [7]): 7.2 µM
